Screens as filed in PubChem BioAssay.
ERAP1 inh: ERAP1 (human) enzyme inhibition; Q9NZ08; recombinant ERAP1, Leu-AMC fluorescence, 60 min; inhibition, % at 10.7 µM; 340,000 tested, 0.15% active; AID 652197;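 active = mean replicate inhibition of at least 30%, or all replicates individually reaching that 30% level; inactive = mean below 30% and not every replicate reaching it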;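 note: 0% = neutral control wells and 100% = L-leucinethiol positive control wells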
CAL PDZ FP-1: CAL PDZ (human) peptide binding inhibition; Q9HD26; purified CAL PDZ, TMR-peptide fluorescence polarization, 1 h; inhibition, % at 24.9 µM; 300,000 tested, 0.92% active;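 active = mean inhibition of at least 30% with at least half of replicates also reaching 30%; inconclusive = no clear call, values can overlap the other calls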;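 note: 0% = DMSO neutral control and 100% = excess unlabeled competitor peptide PRC23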
DENV2 CPE rescue: protects cells from dengue virus 2 cytopathic effect; DENV2-infected cells, cytopathic effect rescue, plate reader; CPE inhibition, % at 9.99 µM; 350,000 tested, 1.7% active; in the data active = CPE inhibition above about 20%, passing the limit was not always enough; inconclusive = no clear call, values can overlap the other calls; tested in BHK-21 cells;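 note: 0% = median of neutral control wells and 100% = median of positive control wells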
CAL PDZ FP-2: inhibitors of human CAL PDZ peptide binding | Q9HD26 | purified CAL PDZ, TMR-peptide fluorescence polarization, 1 h | inhibition, % at 20 µM | 330,000 tested, 0.02% active | AID 504414;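 active = highest replicate inhibition of at least 40%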;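 note: plate controls were DMSO neutral control wells for no effect and unlabeled competitor peptide control wells for full effect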
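material = purified tagged CAL PDZ domain construct (CerCALP) | compound dosing = 20 µM, one dose | times = 1 h at RT | measured by = fluorescence polarization from S- and P-plane intensities, G-factor corrected | read-out = inhibition from polarization loss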
S100A4 inh HTS: S100A4-myosin IIA interaction inhibition; inhibition, % at 10.7 µM; AID 652163; 360,000 tested, 0.14% active; S100A4/TAMRA-MyoIIA peptide fluorescence polarization; P26447;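 active = mean inhibition of at least 70% across replicates, with every replicate also reaching that level; inconclusive = mean inhibition reaches 70% but some replicates fall short; inactive = mean inhibition below 70%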
Target sequence (P26447 whole entry, looked up): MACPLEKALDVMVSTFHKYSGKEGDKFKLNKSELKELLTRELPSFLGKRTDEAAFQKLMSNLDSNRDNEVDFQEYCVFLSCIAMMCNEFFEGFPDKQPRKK
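assay system = human S100A4 monomer with TAMRA-labelled myosin IIA peptide | also added = labelled myosin peptide probe, 5 nM | incubation = 5 min between mix addition and reading | control set = DMSO and TFP controls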
SIRT5 inh: blocks human SIRT5 desuccinylation of peptide; 330,000 tested, 1.1% active; Purified SirT5, succinyl-peptide AMC, trypsin-coupled fluorescence; inhibition, % at 15 µM; Q9NXA8; in the data active = inhibition above about 15%; inconclusive = no clear call, values can overlap the other calls
Target sequence (Q9NXA8 whole entry, looked up): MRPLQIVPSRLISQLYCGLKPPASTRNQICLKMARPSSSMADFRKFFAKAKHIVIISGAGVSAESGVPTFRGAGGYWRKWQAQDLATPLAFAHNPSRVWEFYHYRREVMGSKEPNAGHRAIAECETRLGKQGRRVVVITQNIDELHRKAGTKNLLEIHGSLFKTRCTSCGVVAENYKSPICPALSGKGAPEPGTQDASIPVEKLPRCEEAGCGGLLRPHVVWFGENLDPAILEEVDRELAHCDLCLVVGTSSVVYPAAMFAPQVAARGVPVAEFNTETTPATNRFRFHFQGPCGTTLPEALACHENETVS
* hit, by the source's call; ? = inconclusive; . = not tested or not shown. An excerpt weighted towards active compounds, which were near 2.9% of everything screened.

SMILES	ERAP1 inh	CAL PDZ FP-1	DENV2 CPE rescue	CAL PDZ FP-2	S100A4 inh HTS	SIRT5 inh
COc1ccc(S(=O)(=O)Nc2ccc3c(c2)C(=O)N([C@H](C)CO)C[C@H](C)[C@H](CN(C)Cc2ccc(C(=O)O)cc2)OCCCC[C@@H](C)O3)cc1	-2	.	0	.	-2	3
COc1ccc(OC)c(S(=O)(=O)NCC2CCCO2)c1 (centres undefined)	.	7	.	-1	.	.
CC=Cc1ccc2n(c1=O)C[C@@H]1[C@@H](CO)[C@H](C(=O)NCCOC)[C@H]2N1Cc1ccccc1OC (mixture of isomers)	-3	.	-12	.	2	9
COCC(=O)N1C[C@@H](C)[C@@H](OC)CN(C)C(=O)c2ccc(NC(=O)c3cc(C)on3)cc2OC[C@@H]1C	0	.	5	.	16	34*
C[C@H](NC(=O)C[C@@H]1CC[C@H]2[C@@H](COC[C@H](O)CN2C(=O)Nc2cccc(Cl)c2)O1)c1ccccc1	.	.	-1	.	.	.
O=C(C[C@H]1CC[C@H](NC(=O)C2CCOCC2)[C@@H](CO)O1)NCC1CC1	-1	.	34*	.	-4	0
CN1c2ccc(Br)cc2[C@H]2[C@H](CCN2C(=O)Cc2ccccc2)[C@H]1CO	1	.	12	.	9	1
CN(C)c1ccc(CNC(=O)CCS(=O)(=O)c2ccc3c(c2)oc(=O)n3C)cc1	-1	63*	-4	-1	-5	-1
COc1ccc(OCc2nn[nH]n2)cc1	.	-3	10	2	-5	3
COc1ccc(/C=C/C(=O)OCC(=O)c2ccc3c(c2)NC(=O)CO3)cc1	.	2	-11	-1	5	-4
C[C@@H]1CN([C@@H](C)CO)C(=O)c2cc(NC(=O)Nc3ccc(F)cc3)ccc2O[C@@H]1CN(C)S(=O)(=O)c1ccc(Cl)cc1	-1	.	-6	.	-3	19*
C[C@@H](NC(=O)C[C@H]1CC[C@H](NC(=O)C2CC2)[C@H](CO)O1)c1ccccc1	0	.	-6	.	9	2
COc1cccc(C(=O)C2CCCN(C(=O)c3ccccn3)C2)c1 (centres undefined)	1	73*	?	1	4	0
CCCCNC(=NCc1cccc(C(F)(F)F)c1)Nc1ccccc1	-4	0	-1	-1	-4	20*
Cc1cccc(NC(=O)CSc2nc(=O)n(CCCN3CCOCC3)c3c2CCCC3)c1	-1	48*	-6	-1	-12	3
CC1=NOC(=O)/C1=C\c1ccc(-c2ccc(Cl)c(C(=O)O)c2)o1	-57	.	1	-2	-1	22*
C[C@H]1CN([C@@H](C)CO)C(=O)Cc2cc(NC(=O)Cn3cnnn3)ccc2O[C@@H]1CN(C)Cc1ccncc1	1	.	-8	.	-1	1
O=C(Cc1ccncc1)NCC[C@@H]1CC[C@@H](NC(=O)C2CCCCC2)[C@H](CO)O1	3	.	14	.	6	3
O=C(NC1CCC1)[C@H]1[C@H](CO)[C@H]2Cn3c(cccc3=O)[C@@H]1N2CC1CCCC1	3	.	36*	.	23	-1
CC(C)OC(=O)C[N+](C)(C)CCN1C(=O)C2C(c3ccccc3)C=CC(c3ccccc3)C2C1=O (centres undefined)	-2	3	3	0	-3	26*
COc1ccc(CCNC(=O)C(=O)N/N=C/c2cccs2)cc1OC	0	78*	0	-1	-5	4
CS(=O)(=O)N1C[C@H](O)COC[C@H]2O[C@@H](CC(=O)NCc3ccc(-c4ccccc4)cc3)CC[C@@H]21	2	.	79*	.	-4	-3
CCC(=O)N1C[C@H](C)[C@@H](OC)CN(C)C(=O)c2ccc(NC(=O)C3CCOCC3)cc2OC[C@@H]1C	-3	.	-4	.	-23	7
C[C@@H]1CN([C@@H](C)CO)C(=O)c2cc(NS(=O)(=O)c3ccccc3)ccc2O[C@@H](C)CCCCO[C@@H]1CN(C)Cc1ccc(C(F)(F)F)cc1	-3	.	6	.	9	20*
